Reference: PMC3770484 (European journal of medicinal chemistry, 2013)

Tests used:
[1] = test system: tubulin (colchicine site); assay: Inhibition of [3H]colchicine binding to tubulin; details: tubulin 1 μM, [3H]colchicine 5 μM, 10 min at 37 °C, ± SD
How it was run: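 Tritiated colchicine (5.0 μM) incubated with 1.0 μM tubulin and test compound at 5.0 or 1.0 μM for 10 min at 37 °C. At this point about 40-60% of maximum colchicine binding occurs in controls. Percent inhibition of binding reported. Compounds inhibiting by more than 80% at 5 μM were retested at 1 μM.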

[2] = test system: human tumor cell line panel (A549, KB, KBvin, and DU145); assay: SRB cytotoxicity, range over the whole HTCL panel; type: cell-based; details: read-out: GI50 range over HTCL panel
How it was run: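 Sulforhodamine B growth assay on human A-549, KB, DU145 and KBvin lines; KBvin is a vincristine-resistant, P-gp-expressing KB subline. Paclitaxel served as reference.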

COc1ccc(/C=C\c2cc(OC)c(OC)c(OC)c2)cc1O [CA4, combretastatin A-4]
Inhibition of colchicine binding (%) inhibition ([1]; inhibitor at 1 μM): 90 ± 0.2% | Inhibition of colchicine binding (%) inhibition ([1]; inhibitor at 5 μM): 98 ± 0.6%

COc1ccc2c(c1)CCCN2c1nc(Cl)nc2ccccc12 [Compound 6d, N-(2′-Chloroquinazol-4′-yl)-6-methoxy-1,2,3,4-tetrahydroquinoline]
GI50 [2]: 1.5 to 1.7 nM
